Measured values from ChEMBL document CHEMBL1165950, “Design and synthesis of new potent anticancer pyrazoles with high FLT3 kinase inhibitory selectivity” (Bioorg Med Chem, 2010).

How the values were obtained:
Assay type in all cases: functional
NCI/ADR-RES = assay: Cytotoxicity against human NCI/ADR-RES cells assessed as cell growth at 100 nM after 48 hrs by sulforhodamine B assay; conditions: read-out: Activity
T47D [1] = assay: Cytotoxicity against human T47D cells assessed as cell growth at 0.001 uM after 48 hrs by sulforhodamine B assay; conditions: read-out: Activity
T47D [2] = assay: Cytotoxicity against human T47D cells assessed as cell growth at 100 nM after 48 hrs by sulforhodamine B assay; conditions: read-out: Activity
A549 = assay: Cytotoxicity against human A549 cells assessed as cell growth at 1 uM after 48 hrs by sulforhodamine B assay; conditions: A549, 48 h, read-out: Activity
Outline: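 NCI-60 five-dose screen. Cells were grown in RPMI 1640 with 5% FBS and 2 mM L-glutamine, plated at 5000–40,000 cells/well and preincubated for 24 h. Time-zero plates were TCA-fixed. DMSO-solubilized drug was added at five concentrations (10-fold or ½-log serial dilutions) for 48 h at 37 °C, 5% CO2. Cells were TCA-fixed, stained with 0.4% SRB and read at 515 nm. Percent growth used time-zero, control and test absorbances.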

Malme-3M = assay: Cytotoxicity against human MALME-3M cells assessed as cell growth at 10 uM; conditions: read-out: Activity
Outline: (§1)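 NCI-60 screen: cells grown in RPMI 1640 with 5% FBS and 2 mM L-glutamine, plated at 5000–40,000 cells/well according to doubling time, and preincubated 24 h at 37 °C, 5% CO2. The single 10 µM dose (DMSO stock) was added, then incubated 48 h. Cells were TCA-fixed and stained with 0.4% SRB, read at 515 nm, and growth % calculated against time-zero and control plates.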

UACC-257 [3] = assay: Cytotoxicity against human UACC257 cells assessed as cell growth at 10 uM; conditions: read-out: Activity; outline: as §1
MDA-MB-468 = assay: Cytotoxicity against human MDA-MB-468 cells assessed as cell growth at 10 uM; conditions: read-out: Activity; outline: as §1
HL-60(TB) = assay: Cytotoxicity against human HL-60(TB) cells assessed as cell growth at 0.001 uM after 48 hrs by sulforhodamine B assay; conditions: HL-60, 48 h, read-out: Activity
Outline: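 NCI 60-cell panel. Cells are grown in RPMI 1640 with 5% FBS and 2 mM L-glutamine, seeded at 5000–40,000 cells/well according to doubling time, and preincubated 24 h. Time-zero plates are TCA-fixed. Compound from DMSO stock is given at five 10-fold or 1/2-log concentrations for 48 h at 37 °C, 5% CO2. Suspension cells are fixed with 80% TCA (final 16%) and SRB-stained, with absorbance at 515 nm. Percent growth is derived from Tz, control and test readings.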

SNB-19 = assay: Cytotoxicity against human SNB19 cells assessed as cell growth at 1 uM after 48 hrs by sulforhodamine B assay; conditions: SNB-19, 48 h, read-out: Activity
U-251 = assay: Cytotoxicity against human U251 cells assessed as cell growth at 0.01 uM after 48 hrs by sulforhodamine B assay; conditions: U-251, 48 h, read-out: Activity
M14 = assay: Cytotoxicity against human M14 cells assessed as cell growth at 0.01 uM after 48 hrs by sulforhodamine B assay; conditions: M14, 48 h, read-out: Activity
UACC-257 [4] = assay: Cytotoxicity against human UACC257 cells assessed as cell growth at 0.01 uM after 48 hrs by sulforhodamine B assay; conditions: UACC-257, 48 h, read-out: Activity
SK-OV-3 = assay: Cytotoxicity against human SKOV3 cells assessed as cell growth at 0.01 uM after 48 hrs by sulforhodamine B assay; conditions: SK-OV-3, 48 h, read-out: Activity
OVCAR-8 = assay: Cytotoxicity against human OVCAR8 cells assessed as cell growth at 0.001 uM after 48 hrs by sulforhodamine B assay; conditions: OVCAR-8, 48 h, read-out: Activity
NCI-H23 = assay: Growth inhibition of human NCI-H23 cells after 48 hrs by sulforhodamine B assay; conditions: NCI-H23, 48 h; for CC50: read-out: LC50 (the source's name)
Outline: (§2)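 NCI 60-cell screen, five-dose mode. Cells grown in RPMI 1640 with 5% FBS and 2 mM L-glutamine and plated at 5000-40,000 cells/well according to doubling time. After 24 h preincubation, a Tz plate was TCA-fixed. Five concentrations (10-fold or 1/2 log dilutions) were applied for 48 h at 37 °C. SRB staining read at 515 nm. IC50 taken from [(Ti-Tz)/(C-Tz)]×100 = 50.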

COLO 205 = assay: Growth inhibition of human COLO205 cells after 48 hrs by sulforhodamine B assay; conditions: COLO 205, 48 h; for CC50: read-out: LC50 (the source's name)
Outline: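 NCI five-dose SRB assay in RPMI 1640 with 5% FBS and 2 mM L-glutamine. Cells were preincubated 24 h, then exposed 48 h at 37 °C to five concentrations (10-fold or half-log serial dilutions from DMSO stocks). TCA fixation, SRB staining, and absorbance at 515 nm followed. IC50 was taken where [(Ti−Tz)/(C−Tz)]×100 = 50, with Tz as time-zero cell density.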

SF-539 = assay: Growth inhibition of human SF539 cells after 48 hrs by sulforhodamine B assay; conditions: SF-539, 48 h; for CC50: read-out: LC50 (the source's name); outline: as §2
SK-MEL-5 = assay: Growth inhibition of human SK-MEL-5 cells after 48 hrs by sulforhodamine B assay; conditions: SK-MEL-5, 48 h; for CC50: read-out: LC50 (the source's name); outline: as §2
EKVX = assay: Cytotoxicity against human EKVX cells assessed as cell growth at 100 nM after 48 hrs by sulforhodamine B assay; conditions: read-out: Activity
[5] = Growth inhibition of human Hs 578T cells after 48 hrs by sulforhodamine B assay; conditions: for CC50: read-out: LC50 (the source's name); outline: as §2
T47D [6] = assay: Growth inhibition of human T47D cells after 48 hrs by sulforhodamine B assay; outline: as §2
SR = assay: Cytotoxicity against human SR cells assessed as cell growth at 10 uM; conditions: read-out: Activity; outline: as §1
DU-145 = assay: Cytotoxicity against human DU145 cells assessed as cell growth at 1 uM after 48 hrs by sulforhodamine B assay; conditions: DU-145, 48 h, read-out: Activity
[7] = Cytotoxicity against human Hs 578T cells assessed as cell growth at 1 uM after 48 hrs by sulforhodamine B assay; conditions: read-out: Activity
HCT-116 = assay: Cytotoxicity against human HCT116 cells assessed as cell growth at 10 uM; conditions: read-out: Activity
Outline: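 Single-dose NCI-60 screen at 10 µM. Cells were grown in RPMI 1640 with 5% FBS and 2 mM L-glutamine, then treated for 48 h at 37 °C. Protein was measured by SRB staining with absorbance at 515 nm. Percentage growth was recorded, and inhibition percentage was calculated as 100 minus growth percentage.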

CAKI-1 = assay: Cytotoxicity against human Caki1 cells assessed as cell growth at 10 uM after 48 hrs by sulforhodamine B assay; conditions: CAKI-1, 48 h, read-out: Activity

Row | Structure (SMILES) | growth at 0.1 µM (NCI/ADR-RES) [%] | growth at 0.001 µM (T47D [1]) [%] | growth at 0.1 µM (T47D [2]) [%] | growth at 1 µM (A549) [%] | growth at 10 µM (Malme-3M) [%] | growth at 10 µM (UACC-257 [3]) [%] | growth at 10 µM (MDA-MB-468) [%] | growth at 0.001 µM (HL-60(TB)) [%] | growth at 1 µM (SNB-19) [%] | growth at 0.01 µM (U-251) [%] | growth at 0.01 µM (M14) [%] | growth at 0.01 µM (UACC-257 [4]) [%] | growth at 0.01 µM (SK-OV-3) [%] | growth at 0.001 µM (OVCAR-8) [%] | GI50 (NCI-H23) [µM] | TGI (NCI-H23) [µM] | CC50 (NCI-H23) [µM] | GI50 (COLO 205) [µM] | TGI (COLO 205) [µM] | CC50 (COLO 205) [µM] | also measured
1 | COc1cc(C)cc(-c2c(-c3ccnc(-c4ccc(N(C)C)cc4)c3)cnn2CC#N)c1 | 2 | 90 | 44 | 5 | 103 | 83.8 | -23.1 | 82 | 36 | 41 | -19 | 38 | 47 | 101 | 0.276 | > 100 | > 100 | 0.22 | > 100 | > 100 | GI50 (SF-539): 0.127 µM; CC50 (SF-539): > 100 µM; GI50 (SK-MEL-5): 0.0394 µM; TGI (SK-MEL-5): 0.309 µM; CC50 (SK-MEL-5): > 100 µM; growth at 0.1 µM (EKVX): 14%; GI50 [5]: 0.166 µM; TGI [5]: > 100 µM; CC50 [5]: > 100 µM; GI50 (T47D [6]): 0.056 µM; LC50 (T47D [6]): > 100 µM; TGI (T47D [6]): > 100 µM; growth at 10 µM (SR): -6.91%; growth at 1 µM (DU-145): -47%; growth at 1 µM [7]: 18%; growth at 10 µM (HCT-116): -32.4%; growth at 10 µM (CAKI-1): -25%
2 | COc1cc(C)cc(-c2nn(CC#N)cc2-c2ccc(-c3cccc(C(C)=O)c3)nc2)c1 | 59 | 88 | 81 | 21 | 60.5 | 50.8 | -30.5 | 94 | 39 | 92 | 93 | 85 | 101 | 91 | 3.45 | 84 | > 100 | 1.85 | 4.13 | 9.2 | GI50 (SF-539): 1.73 µM; TGI (SF-539): 4.65 µM; CC50 (SF-539): > 100 µM; GI50 (SK-MEL-5): 1.54 µM; TGI (SK-MEL-5): 6.79 µM; CC50 (SK-MEL-5): 39.8 µM; growth at 0.1 µM (EKVX): 89%; GI50 [5]: 1.28 µM; TGI [5]: 3.87 µM; CC50 [5]: 31.2 µM; GI50 (T47D [6]): 2.23 µM; LC50 (T47D [6]): > 100 µM; TGI (T47D [6]): 8.23 µM; growth at 10 µM (SR): 18.4%; growth at 1 µM (DU-145): -38%; growth at 1 µM [7]: -43%; growth at 10 µM (HCT-116): 10.3%; growth at 10 µM (CAKI-1): -18%
3 | Cc1cc(O)cc(-c2nn(CC#N)cc2-c2ccnc(-c3ccc(N(C)C)cc3)c2)c1 | 91 | 93 | 82 | 23 | 75 | 54.1 | -13.9 | 100 | 28 | 94 | 92 | 81 | 98 | 100 | 4.48 | 24.8 | > 100 | 1.95 | 4.13 | 87.8 | GI50 (SF-539): 2.12 µM; TGI (SF-539): 5.33 µM; CC50 (SF-539): 27.3 µM; GI50 (SK-MEL-5): 1.99 µM; TGI (SK-MEL-5): 5.75 µM; CC50 (SK-MEL-5): 22.9 µM; growth at 0.1 µM (EKVX): 81%; GI50 [5]: 2.13 µM; TGI [5]: 7 µM; CC50 [5]: > 100 µM; GI50 (T47D [6]): 2.59 µM; LC50 (T47D [6]): > 100 µM; TGI (T47D [6]): 12.4 µM; growth at 10 µM (SR): 20.5%; growth at 1 µM (DU-145): -7%; growth at 1 µM [7]: -15%; growth at 10 µM (HCT-116): 12.3%; growth at 10 µM (CAKI-1): -31%
4 | Cc1cc(O)cc(-c2nn(CC#N)cc2-c2ccnc(-c3ccc(Oc4ccccc4)cc3)c2)c1 | 95 | 95 | 84 | -37 | 115 | 71.7 | 6.32 | 96 | 55 | 92 | 96 | 80 | 98 | 96 | 1.94 | 3.97 | 8.13 | 1.8 | 3.26 | 5.9 | GI50 (SF-539): 3.38 µM; TGI (SF-539): 13.5 µM; CC50 (SF-539): 44 µM; GI50 (SK-MEL-5): 2.93 µM; TGI (SK-MEL-5): 9.9 µM; CC50 (SK-MEL-5): 31.5 µM; growth at 0.1 µM (EKVX): 77%; GI50 [5]: 2.02 µM; TGI [5]: 6.08 µM; CC50 [5]: > 100 µM; GI50 (T47D [6]): 2.04 µM; LC50 (T47D [6]): 39.1 µM; TGI (T47D [6]): 5.81 µM; growth at 10 µM (SR): 32.4%; growth at 1 µM (DU-145): -14%; growth at 1 µM [7]: -23%; growth at 10 µM (HCT-116): 25.7%; growth at 10 µM (CAKI-1): -67%
5 | COc1cc(C)cc(-c2nn(CC#N)cc2-c2ccnc(-c3ccc(N(C)C)cc3)c2)c1 | -22 | 102 | 24 | 14 | 82 | 68.2 | -48.4 | 97 | 19 | 105 | 93 | 91 | 102 | 97 | 0.514 | > 100 | > 100 | 0.32 | 7.69 | 3.91 | GI50 (SF-539): 0.259 µM; TGI (SF-539): 0.596 µM; CC50 (SF-539): > 100 µM; GI50 (SK-MEL-5): 0.269 µM; TGI (SK-MEL-5): 0.672 µM; CC50 (SK-MEL-5): 24 µM; growth at 0.1 µM (EKVX): 43%; GI50 [5]: 0.264 µM; TGI [5]: 0.695 µM; CC50 [5]: > 100 µM; GI50 (T47D [6]): 0.475 µM; LC50 (T47D [6]): > 100 µM; TGI (T47D [6]): 17.3 µM; growth at 10 µM (SR): 9.06%; growth at 1 µM (DU-145): -40%; growth at 1 µM [7]: -13%; growth at 10 µM (HCT-116): -31.6%; growth at 10 µM (CAKI-1): -11%
